Assay results published in ChEMBL document CHEMBL4414566, “Cytotoxicity and Anti-inflammatory Properties of Apigenin-Derived Isolaxifolin” (J Nat Prod, 2019).
Activity calls are given as the source filed them. The rule behind the calls is not given here.

Key:
RAW264.7 = assay: Antiinflammatory activity in mouse RAW264.7 cells assessed as inhibition of LPS-induced NO production at 0.8 to 3.1 uM measured after 24 hrs by griess reagent based assay; format: functional, cell-based
Summary of the method: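 Murine RAW 264.7 macrophages, 1 × 10^5/well, 4 h settling, then LPS (1.0 μg/mL) for 24 h. Medium was swapped for test solutions (0.8–3.1 μM or 2.3–9.2 μM), or DXM 254.8 μM as positive control, for another 24 h. Secreted NO was measured by Griess assay; TNF-α and IL-6 by ELISA. Run in triplicate, mean ± SD.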

[1] = Cytotoxicity against mouse RAW264.7 cells assessed as reduction in cell viability incubated for 24 hrs by MTT assay; format: cell-based; conditions: read-out: MNCC
Summary of the method: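 MTT viability assay: RAW 264.7 cells seeded at 2.5 × 10^4 cells/well, cultured 12 h, then given five concentrations from serial dilution (up to 6.2 or 9.2 μM; final DMSO <1%) for 24 h. Viability was calculated relative to untreated blank control; n = 3, mean ± SD.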

MDA-MB-231 [2] = assay: Induction of mitochondrial membrane potential loss in human MDA-MB-231 cells incubated for 48 hrs by JC1 staining based flow cytometric analysis; format: functional, cell-based
Summary of the method: (§1)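 MDA-MB-231 cells in DMEM/10% FBS exposed 48 h to 0, 8.6, 12.4 or 17.3 μM. Harvested cells stained with JC-1 for 15 min in the dark, then analysed by flow cytometry. Excitation 488 nm; green emission read at 525 nm, red at 590 nm. Output given as percent green-to-red fluorescence intensity ratio. Triplicate, mean ± SD.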

MDA-MB-231 [3] = assay: Induction of apoptosis in human MDA-MB-231 cells assessed as necrotic cells at 17.3 uM incubated for 48 hrs by annexin V-FITC/PI based flow cytometric analysis (Rvb= 0.74%); format: functional
MDA-MB-231 [4] = assay: Induction of apoptosis in human MDA-MB-231 cells assessed as viable cells at 17.3 uM incubated for 48 hrs by annexin V-FITC/PI based flow cytometric analysis (Rvb= 96.21%); format: functional; conditions: MDA-MB-231, 48 h, read-out: Activity
MDA-MB-231 [5] = assay: Induction of apoptosis in human MDA-MB-231 cells assessed as necrotic cells at 12.4 uM incubated for 48 hrs by annexin V-FITC/PI based flow cytometric analysis (Rvb= 0.74%); format: functional
MDA-MB-231 [6] = assay: Induction of apoptosis in human MDA-MB-231 cells assessed as early apoptotic cells at 12.4 uM incubated for 48 hrs by annexin V-FITC/PI based flow cytometric analysis (Rvb= 0.24%); format: functional
MDA-MB-231 [7] = assay: Induction of apoptosis in human MDA-MB-231 cells assessed as viable cells at 12.4 uM incubated for 48 hrs by annexin V-FITC/PI based flow cytometric analysis (Rvb= 96.21%); format: functional; conditions: MDA-MB-231, 48 h, read-out: Activity
MDA-MB-231 [8] = assay: Induction of apoptosis in human MDA-MB-231 cells assessed as necrotic cells at 8.6 uM incubated for 48 hrs by annexin V-FITC/PI based flow cytometric analysis (Rvb= 0.74%); format: functional
MDA-MB-231 [9] = assay: Induction of apoptosis in human MDA-MB-231 cells assessed as late apoptotic cells at 8.6 uM incubated for 48 hrs by annexin V-FITC/PI based flow cytometric analysis (Rvb= 2.82%); format: functional
MDA-MB-231 [10] = assay: Induction of apoptosis in human MDA-MB-231 cells assessed as early apoptotic cells at 8.6 uM incubated for 48 hrs by annexin V-FITC/PI based flow cytometric analysis (Rvb= 0.24%); format: functional
MDA-MB-231 [11] = assay: Induction of apoptosis in human MDA-MB-231 cells assessed as increase in nuclear chromatin condensation incubated for 48 hrs by Hoechst 33258 staining based fluorescence microscopic method; format: functional, cell-based
Summary of the method: (§2)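 MDA-MB-231 cells were grown 24 h and treated with 8.6, 12.4 or 17.3 μM for 48 h. They were then fixed 10 min, washed three times in PBS and stained 5 min with Hoechst 33258. Nuclear condensation was imaged by fluorescence microscopy (excitation 350 nm, emission 460 nm).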

MDA-MB-231 [12] = assay: Induction of cell cycle arrest in human MDA-MB-231 cells assessed as accumulation of cells at G2/M phase at 17.3 uM incubated for 48 hrs by PI/RNase staining based flow cytometric analysis (reference value: 10.4%); format: functional
Summary of the method: (§3)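 Cell-cycle analysis: MDA-MB-231 cells were preincubated 24 h, then treated with 8.6, 12.4 or 17.3 μM for 48 h. Cells were pelleted, fixed in 75% ethanol at −20 °C overnight, and stained with PI/RNase for 15 min in the dark at ambient temperature. About 10 000 cells per well were analyzed by flow cytometry for DNA content.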

MDA-MB-231 [13] = assay: Induction of cell cycle arrest in human MDA-MB-231 cells assessed as accumulation of cells at G0/G1 phase at 17.3 uM incubated for 48 hrs by PI/RNase staining based flow cytometric analysis (reference value: 50.4%); format: functional; summary of the method: as §3
MDA-MB-231 [14] = assay: Induction of cell cycle arrest in human MDA-MB-231 cells assessed as accumulation of cells at G2/M phase at 12.4 uM incubated for 48 hrs by PI/RNase staining based flow cytometric analysis (reference value: 10.4%); format: functional; summary of the method: as §3
MDA-MB-231 [15] = assay: Induction of cell cycle arrest in human MDA-MB-231 cells assessed as accumulation of cells at G0/G1 phase at 12.4 uM incubated for 48 hrs by PI/RNase staining based flow cytometric analysis (reference value: 50.4%); format: functional; summary of the method: as §3
HCT-116 = assay: Antiproliferative activity against human HCT116 cells assessed as cell viability at >34.6 uM incubated for 48 hrs by methylene blue assay relative to control; format: functional
Summary of the method: (§4)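 MDA-MB-231, MCF-7, HepG2 and LNCaP cells were grown in DMEM; HCT-116 and LO-2 in RPMI-1640; all with 10% FBS at 37 °C, 5% CO2. Cells seeded at 1.5 × 10^5 cells/mL and incubated overnight (~12 h), then exposed to 6.2–30.9 μM or 23.1–185.0 μM (final DMSO <0.1%) for 48 h. Read by methylene blue staining; viability = Abs treated/Abs untreated × 100%, triplicate.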

LNCaP = assay: Antiproliferative activity against human LNCAP cells assessed as cell viability at >30.9 uM incubated for 48 hrs by methylene blue assay relative to control; format: functional; summary of the method: as §4
L02 = assay: Cytotoxicity against human LO2 cells assessed as reduction in cell viability at 6.2 to 30.9 uM incubated for 48 hrs by methylene blue assay; format: cell-based; conditions: l02, 48 h; summary of the method: as §4
MDA-MB-231 [16] = assay: Induction in apoptosis in human MDA-MB-231 cells assessed as apoptotic cell bodies formation at 17.3 uM incubated for 48 hrs by Hoechst 33258 staining based fluorescence microscopic method; format: functional; summary of the method: as §2
MDA-MB-231 [17] = assay: Induction of mitochondrial membrane potential loss in human MDA-MB-231 cells cell population with mitochondrial membrane potential collapse by measuring green fluorescence at 8.6 uM incubated for 48 hrs by JC1 staining based flow cytometric analysis (reference value: 7.96%); format: functional; summary of the method: as §1
MDA-MB-231 [18] = assay: Induction of apoptosis in human MDA-MB-231 cells assessed as increase in late apoptotic cells population incubated for 48 hrs by annexin V-FITC/PI based flow cytometric analysis; format: functional, cell-based

Which inhibition (RAW264.7) does the source give for CC(C)=CCc1c2c(c(O)c3c(=O)cc(-c4ccc(O)cc4)oc13)C=CC(C)(C)O2 [LAXIFOLIN] here?
The inhibition was “Active”.

What about the MNTC at 24 h [1] of the same compound?
Its MNTC at 24 h is 3.1 µM.

And the Activity (MDA-MB-231 [2])?
Its Activity is “Dose-dependent effect”.

What about the Activity (MDA-MB-231 [3]) of the same compound?
Its Activity is 5.57%.

What about the viability at 17.3 µM (MDA-MB-231 [4]) of the same compound?
The viability at 17.3 µM was 68.9%.

And the Activity (MDA-MB-231 [5])?
The Activity was 1.19%.

And the Activity (MDA-MB-231 [6])?
The Activity was 0.58%.

And the viability at 12.4 µM (MDA-MB-231 [7])?
Its viability at 12.4 µM is 85.3%.

And the Activity (MDA-MB-231 [8])?
The Activity was 1.04%.

What about the Activity (MDA-MB-231 [9]) of the same compound?
Its Activity is 9.8%.

What about the Activity (MDA-MB-231 [10]) of the same compound?
The Activity was 0.87%.

And the Activity (MDA-MB-231 [11])?
Its Activity is “Dose-dependent effect”.

And the Activity (MDA-MB-231 [12])?
The Activity was 9.87%.

And the Activity (MDA-MB-231 [13])?
The Activity was 63.3%.

What about the Activity (MDA-MB-231 [14]) of the same compound?
The Activity was 11.6%.

And the Activity (MDA-MB-231 [15])?
Its Activity is 60.2%.

And the Activity (HCT-116)?
The Activity was 20%.

And the Activity (LNCaP)?
Its Activity is 20%.

And the Activity (L02)?
The Activity was “Non-Toxic”.

What about the Activity (MDA-MB-231 [16]) of the same compound?
The Activity was “Active”.

And the Activity (MDA-MB-231 [17])?
Its Activity is 16.49%.

What about the Activity (MDA-MB-231 [18]) of the same compound?
Its Activity is “Dose-dependent effect”.
